The nature of data set [1]: Solubility after 30 mins by turbidimetric solubility assay. In kind it is physicochemical. In short, it runs like this:
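Serial dilutions from a 1 mM DMSO stock added to 100 mM PBS pH 7.4, giving 1% final DMSO and a final range of 1–500 […], three replicates per concentration. After 30 min, absorbance read at 500, 550, 600, 650 and 700 nm.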

In data set [2] the target is T1, ATP-dependent translocase ABCB1 (Homo sapiens, UniProt P08183). The experiment in a line: Inhibition of MDR1 (unknown origin) expressed in MDCK cells after 30 mins by Calcein-AM assay. In kind it is cell-based.
T1 sequence (P08183 whole entry): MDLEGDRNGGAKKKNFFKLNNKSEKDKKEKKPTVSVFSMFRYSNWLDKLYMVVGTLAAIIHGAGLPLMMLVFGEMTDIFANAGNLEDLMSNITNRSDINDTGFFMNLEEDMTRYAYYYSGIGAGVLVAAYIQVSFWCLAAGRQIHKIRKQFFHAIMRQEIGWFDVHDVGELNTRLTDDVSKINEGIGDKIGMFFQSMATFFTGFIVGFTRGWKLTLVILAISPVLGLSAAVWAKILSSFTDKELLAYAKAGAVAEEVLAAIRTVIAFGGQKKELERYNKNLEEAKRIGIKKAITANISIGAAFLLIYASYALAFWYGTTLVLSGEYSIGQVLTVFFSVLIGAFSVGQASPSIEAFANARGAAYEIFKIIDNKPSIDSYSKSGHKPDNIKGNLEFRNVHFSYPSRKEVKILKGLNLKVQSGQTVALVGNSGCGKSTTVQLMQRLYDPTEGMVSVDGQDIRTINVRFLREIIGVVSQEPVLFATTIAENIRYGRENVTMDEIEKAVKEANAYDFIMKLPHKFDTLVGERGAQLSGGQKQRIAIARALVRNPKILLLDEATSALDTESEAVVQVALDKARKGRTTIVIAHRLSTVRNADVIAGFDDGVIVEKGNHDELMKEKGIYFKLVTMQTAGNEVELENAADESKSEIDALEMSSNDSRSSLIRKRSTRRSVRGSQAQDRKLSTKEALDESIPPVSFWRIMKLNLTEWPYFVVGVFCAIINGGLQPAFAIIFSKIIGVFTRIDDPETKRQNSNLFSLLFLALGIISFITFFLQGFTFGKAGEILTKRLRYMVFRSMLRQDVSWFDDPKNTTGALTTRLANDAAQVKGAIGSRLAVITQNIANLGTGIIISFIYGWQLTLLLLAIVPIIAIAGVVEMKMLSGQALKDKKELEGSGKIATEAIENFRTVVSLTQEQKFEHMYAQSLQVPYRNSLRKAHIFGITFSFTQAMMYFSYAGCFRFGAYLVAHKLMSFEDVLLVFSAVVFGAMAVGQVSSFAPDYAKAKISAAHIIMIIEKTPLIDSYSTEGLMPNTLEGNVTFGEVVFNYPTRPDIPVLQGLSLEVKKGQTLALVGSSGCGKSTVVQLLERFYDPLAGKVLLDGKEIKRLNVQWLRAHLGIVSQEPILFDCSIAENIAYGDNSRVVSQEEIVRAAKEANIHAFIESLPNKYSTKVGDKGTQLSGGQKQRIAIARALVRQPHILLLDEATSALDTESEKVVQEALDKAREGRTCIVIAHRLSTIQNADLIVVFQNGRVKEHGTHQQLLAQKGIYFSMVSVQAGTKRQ
The nature of data set [3]: Partition coefficient, logK of the compound using methanol/pH 7.4 phosphate buffer by RP-chromatography. In kind it is physicochemical. The gist of the method:
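Isocratic RP-HPLC on a C18 column (300SB, 4.6 × 250 mm, 5 μm) at 1 mL/min with UV detection at 230 and 254 nm. Eluent methanol/PBS pH 7.4 70:30. Samples 0.1 mg/mL in 10% DMSO/90% methanol. Dead time taken from D2O. Log k′ = log[(tr − t0)/t0], using the mean of three injections.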

Data set [4] in a line: Lipophilicity, logD of the compound at pH 7.4. In kind it is physicochemical. The conditions noted are these: buffer. The gist of the method:
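Octanol/PBS pH 7.4 partitioning, with chemiluminescent nitrogen detection as the read-out; carried out by an outside contractor.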

The nature of data set [5]: Efflux ratio, ratio of permeability from basolateral to apical side over apical to basolateral side in human Caco2 cells by UV spectroscopy. In kind it is ADME, cell-based. The conditions noted are these: Caco-2. In short, it runs like this:
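Caco-2 monolayers grown 21 days, then equilibrated twice in HBSS pH 7.4 at 37 °C for 30 min. Drug dissolved in HBSS was added to the apical or basolateral side, with an initial concentration of 1 × 10⁻⁴ M. Transport ran 120 min at 37 °C. Acceptor concentration was read by UV; Papp (nm/s) was computed from it. The ratio is B→A Papp over A→B Papp. Mean of three independent experiments, each in triplicate.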
Background: Caco-2 monolayers are a common model of the intestinal barrier.

Data set [6] concerns the target T1, ATP-dependent translocase ABCB1. As to the kind of experiment: Inhibition of MDR1 in human MCF7/ADR cells assessed as potentiation of doxorubicin-induced antiproliferative activity at 1 to 25 uM after 72 hrs by MTT assay. In kind it is cell-based. The conditions noted are these: nci/adr-res. In short, it runs like this:
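MCF7adr cells, grown in RPMI 1640 with 10% FBS, seeded at 25000/well. Next day, compound added at 1, 10 or 25 μM for 24 h. Medium then replaced and the same concentration given with doxorubicin 10 μM for 48 h. MTT 0.5 mg/mL for 3–4 h at 37 °C, formazan dissolved in DMSO/EtOH 1:1, absorbance read at 570 and 630 nm.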

Data set [7] shares this target. As to the kind of experiment: Inhibition of MDR1 (unknown origin) expressed in MDCK cells after 2 hrs by bioluminescent ATP assay. In kind it is cell-based. The gist of the method:
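MDCK-MDR1 cells seeded at 2 × 10⁴ cells/well and incubated overnight at 37 °C, 5% CO₂, then exposed to test compounds (1, 10, 50, 100 μM) in complete medium for 2 h. Cells lysed, luciferase/D-luciferin substrate added, dark-adapted 10 min, and luminescence read as a measure of cellular ATP. Untreated cells served as control.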

≈ marks a conversion by molar mass, not a printed value.

By kinetic solubility is commonly meant the concentration staying in solution when a stock, usually in DMSO, is diluted into the medium. Regarding `COc1cc(C(=O)Nc2ccc(-c3cccnc3)cc2[N+](=O)[O-])cc(OC)c1OC`, the kinetic solubility at 0.5 h in data set [1] worked out at 0.01 mg/mL (≈ 24.4 µM).

What is called IC50 is the concentration at which inhibition is half-maximal. Turning to `COc1cc2c(cc1OC)CN(CC/C=C1\CCCc3c(OC)cccc31)CC2`, the IC50 in data set [2] was 1.02 µM.

Usually logD stands for the decadic logarithm of the distribution of all forms, ionised or not, between an organic phase and buffer at a given pH. Lower therefore signals lower lipophilicity. Consider `COc1cc(C(=O)Nc2ccc(-c3cc(F)cc(F)c3)cn2)cc(OC)c1OC`, for which, in data set [2], the IC50 is 1.3 µM. For the same molecule, in data set [3], the “log K” value was found to be 0.32. Further, the logD in data set [4] turned out to be 3.59.

The term efflux ratio denotes a quotient of directional permeabilities that is used to spot active efflux. As to `COc1cc(OC)c(C(=O)Nc2ccc(-c3cc(F)cc(F)c3)cn2)cc1OC`, the efflux ratio in data set [5] is 10.7. Further, in data set [2], the IC50 is 0.97 µM. In addition, the outcome in data set [6] was Active. Also, in data set [7], the “inhibition (INH)” value is “Active”. In addition, in data set [3], the “log K” value was 0.47. In data set [4], the logD is 3.66.

For `COc1cc(C(=O)Nc2ccc(-c3cccnc3)cn2)cc(OC)c1OC`, the IC50 in data set [2] is 8.21 µM. Further, the “log K” value in data set [3] was -0.44. The molecule also had a logD in data set [4] of 2.39.

Take `COc1cc(OC)c(C(=O)Nc2ccc(-c3cccnc3)cn2)cc1OC`: in data set [2], the IC50 was 0.54 µM. Moreover, the “log K” value in data set [3] is -0.12. The molecule further showed a logD in data set [4] of 3.03.

`COc1cc(C(=O)Nc2ccc(-c3cccnc3)cc2F)cc(OC)c1OC` had a kinetic solubility at 0.5 h in data set [1] of 0.025 mg/mL (≈ 65.4 µM). The “log K” value in data set [3] is listed as -0.36. In data set [4], this molecule registered a logD of 2.48.

In turn, `COc1cc(OC)c(C(=O)Nc2ccc(-c3cccnc3)cc2F)cc1OC` came in with a kinetic solubility at 0.5 h in data set [1] of 0.03 mg/mL (≈ 78.5 µM). Further, in data set [5], the efflux ratio stood at 14. In addition, the IC50 in data set [2] is 0.2 µM. Further, the result in data set [6] was Active. For the same molecule, the “inhibition (INH)” value in data set [7] is reported as “Active”. Also, in data set [3], the “log K” value turned out to be 0.24. The molecule further registered a logD in data set [4] of 2.84.

As to `COc1ccc(C(=O)Nc2ccc(-c3cccnc3)cc2F)c(OC)c1OC`, the solubility (kinetic) at 0.5 h in data set [1] stood at 0.045 mg/mL (≈ 118 µM). In addition, the efflux ratio in data set [5] was 6.7. Moreover, the IC50 in data set [2] is 0.67 µM. Also, the outcome in data set [6] was Active. The “inhibition (INH)” value in data set [7] is given as “Active”. In data set [3], the “log K” value is on record as 0.37. Besides, the logD in data set [4] was 3.99.

As to `COc1cc(OC)c(C(=O)Nc2ccc(-c3cccnc3)cc2F)c(OC)c1`, the solubility (kinetic) at 0.5 h in data set [1] came out at 0.06 mg/mL (≈ 157 µM). For the same molecule, the IC50 in data set [2] was 2.93 µM. Also, in data set [3], the “log K” value was -0.39. The molecule further yielded a log distribution coefficient (logD) in data set [4] of 2.38.

Regarding `COc1ccc(C(=O)Nc2ccc(-c3cccnc3)cc2F)cc1OC`, in data set [1], the kinetic solubility at 0.5 h was determined as 0.018 mg/mL (≈ 51.1 µM). The IC50 in data set [2] was 8.92 µM. The “log K” value in data set [3] is listed as -0.45. The molecule further came in with a logD in data set [4] of 2.23.

For the molecule `COc1cc(OC)cc(C(=O)Nc2ccc(-c3cccnc3)cc2F)c1`, in data set [1], the solubility (kinetic) at 0.5 h stood at 0.02 mg/mL (≈ 56.8 µM). Moreover, the IC50 in data set [2] was 3.3 µM. For the same molecule, the “log K” value in data set [3] is reported as -0.18. Further, the logD in data set [4] is 2.81.

Take `COc1ccc(C(=O)Nc2ccc(-c3cccnc3)cc2F)cc1`: the kinetic solubility at 0.5 h in data set [1] worked out at 0.022 mg/mL (≈ 68.3 µM). The IC50 in data set [2] was 5.26 µM. For the same molecule, the “log K” value in data set [3] is given as -0.32. Besides, in data set [4], the logD turned out to be 2.9.

In turn, `O=C(Nc1ccc(-c2cccnc2)cc1F)c1ccccc1` registered a solubility (kinetic) at 0.5 h in data set [1] of 0.04 mg/mL (≈ 137 µM). Besides, the IC50 in data set [2] is 9.2 µM. Also, in data set [3], the “log K” value is -0.38. Moreover, the logD in data set [4] was determined as 2.83.

In data set [1], `O=C(Nc1ccc(-c2cccnc2)cc1F)c1cccnc1` registered a kinetic solubility at 0.5 h of 0.3 mg/mL (≈ 1020 µM). Further, the IC50 in data set [2] is 60.1 µM. In addition, the “log K” value in data set [3] is on record as -0.68. Also, in data set [4], the logD was determined as 1.97.

In the case of `COc1cc(C(=O)Nc2ccc(-c3ccncc3)cc2F)cc(OC)c1OC`, in data set [2], the IC50 is 3.2 µM. In addition, the “log K” value in data set [3] is recorded as -0.31. This molecule also gave a logD in data set [4] of 2.75.

For the molecule `COc1cc(OC)c(C(=O)Nc2ccc(-c3ccncc3)cc2F)cc1OC`, the efflux ratio in data set [5] was found to be 8.1. For the same molecule, in data set [2], the IC50 is 0.31 µM. The result in data set [6] was Active. Moreover, the “inhibition (INH)” value in data set [7] was “Active”. Besides, the “log K” value in data set [3] came to 0.31. Moreover, the logD in data set [4] was 3.13.

`COc1ccc(-c2ccc(NC(=O)c3cc(OC)c(OC)cc3OC)c(F)c2)cc1`: the IC50 in data set [2] was 1.23 µM. For the same molecule, the “log K” value in data set [3] is 0.67. This molecule registered a logD in data set [4] of 3.64.

As to `COc1ccc(S(=O)(=O)Nc2ccc(-c3cccnc3)cc2F)cc1OC`, the IC50 in data set [2] is 67.5 µM. Besides, the “log K” value in data set [3] was -0.88. In data set [4], this molecule returned a logD of 1.7.

`COc1cc(C(=O)Nc2ccc(-c3cc(F)cc(F)c3)cc2N)cc(OC)c1OC`: the IC50 in data set [2] is 2.76 µM. Besides, in data set [3], the “log K” value is -0.09. In addition, the logD in data set [4] is 2.62.

With `COc1cc(C(=O)Nc2ccc(-c3cc(F)cc(F)c3)cc2NC(=O)[C@@H](C)NC(C)=O)cc(OC)c1OC`, the IC50 in data set [2] was 18.5 µM. Besides, the “log K” value in data set [3] is -0.03. Also, in data set [4], the logD is 2.31.

In the case of `COc1cc(C(=O)N(C)c2ccc(-c3cccnc3)cc2F)cc(OC)c1OC`, in data set [2], the IC50 is 6.66 µM. Moreover, the “log K” value in data set [3] is -0.51. For the same molecule, the logD in data set [4] is 2.32.

As for `COc1cc(OC)c(C(=O)N(C)c2ccc(-c3cccnc3)cc2F)cc1OC`, the IC50 in data set [2] was 21.6 µM. Also, in data set [3], the “log K” value is -0.59. The molecule also yielded a logD in data set [4] of 1.75.

(Values after ChEMBL document CHEMBL3351897, “Trimethoxybenzanilide-based P-glycoprotein modulators: an interesting case of lipophilicity tuning by intramolecular hydrogen bonding” (J Med Chem, 2014).)
